Bioassay records as filed in PubChem.
PAD4 inh: blocks human protein arginine deiminase 4 | Q9UM07 | recombinant PAD4, RCA probe fluorescence polarization | inhibition, % at 6.36 µM | actives 0.41% (n = 330,000) | AID 485272;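 active = percent inhibition above a cutoff equal to the mean of all tested compounds plus 3 SD, cut at about 15% in these data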;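 note: 0% = PAD4 with RCA probe and DMSO and 100% = probe without PAD4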
Target sequence (Q9UM07 whole entry, looked up): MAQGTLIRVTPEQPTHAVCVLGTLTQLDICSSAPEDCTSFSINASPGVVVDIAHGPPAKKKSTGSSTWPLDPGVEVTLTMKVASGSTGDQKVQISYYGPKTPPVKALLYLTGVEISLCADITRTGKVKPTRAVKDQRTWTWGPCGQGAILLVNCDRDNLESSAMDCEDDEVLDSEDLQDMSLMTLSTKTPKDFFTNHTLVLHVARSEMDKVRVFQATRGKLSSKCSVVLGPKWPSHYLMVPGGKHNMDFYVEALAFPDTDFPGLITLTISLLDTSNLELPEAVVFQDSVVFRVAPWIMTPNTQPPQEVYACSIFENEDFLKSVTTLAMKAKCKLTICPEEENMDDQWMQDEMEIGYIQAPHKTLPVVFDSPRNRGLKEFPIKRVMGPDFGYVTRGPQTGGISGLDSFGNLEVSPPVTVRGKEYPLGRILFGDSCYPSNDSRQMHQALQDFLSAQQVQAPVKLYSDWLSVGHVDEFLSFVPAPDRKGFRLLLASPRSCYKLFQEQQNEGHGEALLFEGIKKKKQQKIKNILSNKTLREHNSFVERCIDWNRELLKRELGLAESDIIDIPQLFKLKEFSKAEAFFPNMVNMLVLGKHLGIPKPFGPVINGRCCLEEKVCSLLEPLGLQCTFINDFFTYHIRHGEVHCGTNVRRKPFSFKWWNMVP
CTSL1 counter: blocks F. hepatica cathepsin L1 in PFM18AAP counter-screen. recombinant F. hepatica cathepsin L1, Z-Leu-Arg-MCA fluorescence. inhibition, % at 5.96 µM. actives 0.49% (n = 300,000). AID 1906;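 active = inhibition above the mean of all tested compounds plus 3 SD, set per screening campaign, cut at about 17% in these data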;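 note: 0% = plate median of test compound wells and 100% = 1 µM Z-Phe-Ala-diazomethylketone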
GSTO1 counter: GSTO1 inhibition, counter-screen for RBBP9 inhibitors; recombinant GSTO1, activity-based probe fluorescence polarization; actives 1.1% (n = 300,000); P78417; inhibition, % at 5.96 µM;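 active = inhibition above the campaign mean inhibition plus 3 SD, cut at about 35% in these data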;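 note: 0% = GSTO1-1 with DMSO and 100% = wells lacking GSTO1-1 enzyme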
TDP2 absorb: TDP2 (human) inhibition, absorbance primary screen. recombinant TDP2, T5PNP hydrolysis, p-nitrophenol absorbance 415 nm. AID 720702. inhibition, % at 12.8 µM. O95551. actives 0.34% (n = 370,000);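 active = inhibition above the mean of all tested compounds plus 3 SD, set per campaign, cut at about 25% in these data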;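 note: 0% = DMSO with enzyme and 100% = buffer with substrate but no TDP2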
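System – recombinant human TDP2 · Quantity – TDP2 enzyme at 120 nM final · Doses – single concentration, 12.8 µM nominal, with 1% DMSO · Incubation – 2 h at 37 °C · Measured by – epi absorbance of p-nitrophenol freed from T5PNP by hydrolysis · Read-out – % inhibition relative to enzyme-containing and enzyme-free wells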
PAD4 FP conf: confirmation of human PAD4 inhibitors; recombinant PAD4, RCA probe fluorescence polarization; inhibition, % at 6.36 µM; actives 28% (n = 1,200); shares compounds with PAD4 inh;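 active = mean inhibition across replicates above the hit cutoff set by the earlier primary screen, cut at about 15% in these data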;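 note: inhibitors block active-site labeling by the probe so polarization falls; 0% = PAD4 with probe and DMSO and 100% = probe without PAD4 enzyme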
An asterisk follows results filed as active; . = no result shown. Hits are enriched below; roughly 1.4% of the tested compounds scored in any of these assays.

SMILES	PAD4 inh	CTSL1 counter	GSTO1 counter	TDP2 absorb	PAD4 FP conf
S=C(NCc1ccco1)Nc1cccc(Cl)c1	163*	7	4	-10	0
COc1ccc(NC(=O)C(c2cc3c(cc2[N+](=O)[O-])OCO3)N(C)C)cc1 (stereo unspecified)	31*	1	7	4	5
COc1ccc2c(c1)CCCN2C(=O)C1CCCN(S(=O)(=O)c2cccc3cccnc23)C1 (stereo unspecified)	.	.	.	-1	.
Cc1ccc2[nH]c3c(c2c1)CCCC3C(N)=O (stereo unspecified)	-5	12	-4	-7	.
COCCn1c(C)c(C)c(S(=O)(=O)c2ccccc2)c1N	28*	-7	13	-5	-3
COc1ccc(CN2c3ccccc3C(=O)CS2(=O)=O)cc1OC	.	.	.	-7	.
CC(C)CCc1c(O)nc(SCC(=O)N2CCCCCC2)[nH]c1=O	16*	4	4	11	3
N#Cc1cc(-c2ccccc2)[nH]c1-c1nccc2ccccc12	22*	11	-10	10	12
CCCN1C(=O)SC(CC(=O)Nc2ccc(C)cc2)C1=O (stereo unspecified)	0	3	15	6	.
CN(C(=S)NC(=O)C12CC3CC(CC(C3)C1)C2)c1ccc(O)cc1	24*	.	.	19	1
O=S(=O)(c1cccs1)N1CN(Cc2ccco2)c2nc3ccccc3nc21	77*	4	37*	0	4
O=C(NC1CCCCN(Cc2cccc(C(F)(F)F)c2)C1=O)c1c(F)cccc1F (stereo unspecified)	.	.	.	-4	.
COc1cccc(NC(=O)Nc2c(-c3ccc(F)cc3)nc3ncccn23)c1	.	.	.	0	.
COc1cc(NC(=O)NC2CCCCN(Cc3ccc(Cl)cc3)C2=O)cc(OC)c1 (stereo unspecified)	.	.	.	16	.
O=C(c1ccncc1)N1N=C(C2CC2)CC1(O)C(F)(F)F (stereo unspecified)	24*	-4	7	3	4
Clc1cccc(-c2ccc(C=Nc3ccc(N4CCOCC4)cc3)o2)c1	19*	2	8	13	5
O=C(Nc1nc(-c2ccc(S(=O)(=O)N3CCOCC3)cc2)cs1)c1ccccc1	15*	3	-14	10	19*
CCOC(=O)c1c(-c2ccc(OC)cc2)csc1NC(=O)CSc1ccccc1	20*	2	-2	0	-2
CN(C)CCCNc1cn[nH]c(=O)c1Cl	60*	-4	-5	7	3
CCCCCCOC(=O)Cc1c(C)nc(-c2ccccc2)[nH]c1=O	-1	3	14	5	.
COc1cccc(CNc2nc(NC(C)C)nc3ccsc23)c1	.	.	.	-7	.
COC(=O)c1cccc(NC(=O)CSc2nc(O)c(-c3ccccc3)c(=O)[nH]2)c1	18*	-3	8	1	20*
Cc1[nH]n(-c2ccccc2)c(=O)c1/C=N/O	-6	-2	11	15	.
COC(=O)c1[nH]c(=O)c2ccccc2c1O	31*	3	30	.	-14
O=C(CN1C(=O)NC2(CCCCC2)C1=O)Nc1cc(C(F)(F)F)ccc1N1CCCC1	.	.	.	-5	.
SMILES	PAD4 inh	CTSL1 counter	GSTO1 counter	TDP2 absorb	PAD4 FP conf
CCNc1cc(O)ccc1C	122*	.	.	.	53*
O=C(NC(=S)Nc1ccc(O)cc1)C1CCCC1	0	.	.	-4	.
O=C1CCC[C@H]2C[C@H](NCc3ccccc3F)CC[C@]23CCCN13	.	.	.	2	.
Cc1ccc2sc(C)[n+](CCCS(=O)(=O)[O-])c2c1	17*	0	2	0	-2
CN(C)c1cccc(-c2cnc(N3CCC(C(N)=O)CC3)nc2)c1	.	.	.	1	.
CCCCC1=CC2=C(c3ccco3)C(=O)C(C)(OC(=O)c3ccc(OC)cc3)C(=O)C2=CN1CCCOC(C)C (stereo unspecified)	-2	-1	6	9	.
COc1ccc(N2CCN(CCNS(=O)(=O)c3cccs3)CC2)cc1	.	.	.	4	.
O=C(O)Cc1ccc(O)c(O)c1	-4	-2	7	-7	.
CCOC(=O)/C(C#N)=C/C=C1\C=Cc2ccccc2N1CC	87*	6	-24	-3	19*
COCCNc1c([N+](=O)[O-])c(=O)n(-c2ccccc2)c2ccccc12	3	3	6	4	.
O=C(OCn1ncc(Cl)c(Cl)c1=O)c1cccc(C(F)(F)F)c1	32*	-1	21	.	20*
Cc1ccc(OC[C@@H](O)CN2CCC(C(O)(c3ccccc3)c3ccccc3)CC2)cc1	.	.	.	1	.
Cc1csc(NC(=O)CSc2ncnc3c2cnn3-c2ccccc2Cl)n1	15*	1	-24	.	8
COc1cc(NCCCCC(C)N)c2nccc(C)c2c1 (stereo unspecified)	.	.	.	9	.
O=C1C2CCCCN2C(=O)N1CCCN1CCN(c2ccc(F)cc2)CC1 (stereo unspecified)	-2	-1	0	.	.
COC(=O)c1cc(O)cc(OC)c1C(=O)c1c(O)cc(C)cc1O	-1	-1	-1	-4	.
CC(C)N1CCCCC(NC(=O)c2ccc(Cl)cc2Cl)C1=O (stereo unspecified)	.	.	.	-2	.
Nc1nc(C(F)(F)F)cc(=O)[nH]1	-2	-8	4	-12	.
FC(F)(F)c1ccc(C2Nc3cccc4cccc(c34)N2)cc1	.	.	.	3	.
COc1ccc(Cl)cc1Nc1nc(C)nc2c1oc1ccccc12	15*	3	1	-11	-15
COC(=O)[C@@]12C[C@@H](CC(=O)NCC34CC5CC(CC(C5)C3)C4)C(=O)N(Cc3ccccc3)C1=CCC(C)(C)C2	.	.	.	-1	.
O=C(Oc1ccc(-c2cnc3ccccc3n2)cc1)c1ccc(Br)o1	39*	-3	5	7	27*
O=C1NC(c2cccc3ccccc23)Nc2ccccc21 (stereo unspecified)	.	.	.	3	.
Cc1cc(NC(=O)CCC(=O)N(c2ccccc2)C(C(=O)NC2CCCC2)c2ccccc2F)no1 (stereo unspecified)	19*	0	-3	-3	2
OCC[C@@H]1C[C@H](O)[C@@H](O)[C@@]2(OCCc3cc(C(F)(F)F)ccc32)O1	.	.	.	-4	.
O=C1C(Cl)=C(NCCCN2CCOCC2)C(=O)c2ccccc21	.	.	.	7	.
CC(c1ccccc1)n1cc(C(=O)N2CCCN(Cc3ccccc3)CC2)nn1 (stereo unspecified)	.	.	.	-5	.
